Rows were chosen to be rich in hits. Some 1.9% of all compounds tested hit in one or more screens of this group.
procasp3 activ: activates human procaspase-3 | P42574 | recombinant procaspase-3 D3A, Ac-DEVD-pNA absorbance 405 nm | actives 0.11% (n = 330,000) | activation, % at 8.5 µM;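 active = activation above the mean of all tested compounds plus 3 SD, cut at about 21% in these data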
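assay system = Procaspase-3 D3A mutant | signal = absorbance at 405 nm, 0 and 120 min | times = 1 h preincubation plus 2 h reaction at 25 °C | repeats = single replicate | read-out = % activation between DMSO and enzyme-spiked controls | medium = Zinc-free HEPES saline buffer with Triton X-100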
proCasp7 act: activates human procaspase-7, counter-screen for procaspase-3 activators. P55210. recombinant procaspase-7, Ac-DEVD-pNA absorbance 405 nm; D23A/D198A/D206A triple mutant, cannot self-cleave; scale: DMSO 0, 5 µM enzyme 100. activation, % at 8.5 µM. actives 0.093% (n = 330,000);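 active = percent activation above the screen-wide mean plus 3 SD, cut at about 25% in these data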
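Detection: p-Nitroaniline absorbance at 405 nm, read at 0 and 120 min; system: Uncleavable procaspase-7 mutant enzyme; evaluation: % activation from two-timepoint absorbance difference, scaled to controls; times: 1 h enzyme–compound preincubation and 2 h substrate reaction, both 25 °C; buffer or medium: Zinc-free HEPES pH 7.4 with 300 mM NaCl, 0.01% Triton X-100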
HIF act: HIF pathway transcriptional activation | U2OS HRE-luciferase reporter, luminescence; normalized: DMSO 0%, desferrioxamine 100% | activation, % at 7.5 µM (by protocol) | actives 0.32% (n = 300,000) | AID 1910;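 active = mean activation of at least 10% of the iron chelator positive control signal, with at least half of replicates also reaching 10%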
Calb FLC: affects C. albicans growth with fluconazole | AID 1979 | C. albicans CaCi-2 + fluconazole, Alamar Blue growth, 48 h | actives 0.57% (n = 300,000) | growth inhibition, % (test concentration not listed);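 active = growth inhibition above about 58% in most replicates, limit read from the data, passing the limit was not always enough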;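 also: all wells also contain fluconazole at 8 µg/ml as a sub-toxic cotreatment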
GAA850 FXN act: frataxin GAA850 promoter activation | HEK293 lucGAA850 FXN promoter luciferase reporter, 24 h; percent of 10 µM SAHA response | activation, % at 6 µM | actives 0.56% (n = 360,000) | AID 540364;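 active = activation above the average of all compounds screened plus 3 SD, cutoff fixed separately per campaign, cut at about 7.5% in these data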
Neddylation inh: inhibitors of human cullin neddylation. P61081+Q13564. TR-FRET cullin neddylation, biochemical. inhibition, % at 25 µM. actives 0.58% (n = 360,000); in the data active = inhibition above about 36%
Target sequence (P61081 whole entry, looked up): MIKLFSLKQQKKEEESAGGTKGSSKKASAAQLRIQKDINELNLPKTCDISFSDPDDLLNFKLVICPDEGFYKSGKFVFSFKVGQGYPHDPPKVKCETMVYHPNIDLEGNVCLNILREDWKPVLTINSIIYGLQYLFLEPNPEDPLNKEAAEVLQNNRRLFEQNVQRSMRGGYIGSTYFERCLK
Target sequence (Q13564 whole entry, looked up): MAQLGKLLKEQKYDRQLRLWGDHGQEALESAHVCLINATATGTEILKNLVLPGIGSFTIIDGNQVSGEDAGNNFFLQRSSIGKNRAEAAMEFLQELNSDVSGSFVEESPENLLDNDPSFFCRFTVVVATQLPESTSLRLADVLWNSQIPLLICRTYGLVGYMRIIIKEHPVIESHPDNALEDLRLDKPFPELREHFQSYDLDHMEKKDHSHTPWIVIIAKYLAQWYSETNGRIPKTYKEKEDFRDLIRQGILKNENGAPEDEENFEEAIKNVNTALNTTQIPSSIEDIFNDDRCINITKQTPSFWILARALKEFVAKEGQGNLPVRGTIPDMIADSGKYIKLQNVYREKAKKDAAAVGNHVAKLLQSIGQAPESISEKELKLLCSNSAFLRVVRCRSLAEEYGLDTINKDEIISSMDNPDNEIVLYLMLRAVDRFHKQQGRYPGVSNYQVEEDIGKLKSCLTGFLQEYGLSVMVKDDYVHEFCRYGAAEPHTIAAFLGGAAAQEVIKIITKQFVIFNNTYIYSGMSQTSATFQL
GAA30 counter: activates GAA30 frataxin promoter, counter-screen for GAA850 activators; actives 66% (n = 1,900); activation, % at 6 µM; HEK293 lucGAA30 FXN promoter luciferase, 24 h; DMSO = 0%, 5 µM ipriflavone = 100%; AID 588350; shares compounds with GAA850 FXN act;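 active = mean activation above the mean of solvent-only control wells plus 3 SD, cut at about 22% in these data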;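 also: counterscreen of GAA850 promoter hits where activity marks nonselective or luminescence artifacts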
FXN GAA850 conf: confirmation of GAA850 frataxin (FXN) promoter activators | HEK293 lucGAA850 FXN promoter luciferase reporter, 24 h; 100% = activation by SAHA | shares compounds with GAA850 FXN act | actives 86% (n = 1,900) | activation, % at 6 µM | AID 588351;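 active = mean activation above a set limit taken from the primary screen, cut at about 8% in these data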
Neddyl conf: confirmation of human cullin neddylation inhibitors. shares compounds with Neddylation inh. calls only at 25 µM. TR-FRET cullin neddylation biochemical assay. actives 13% (n = 1,800); in the data active = inhibition above about 40%;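 also: neddylation substrate is the cullin 1 ring ligase complex with SKP2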
Large screens that a line does not name were inactive (follow-up assays come after a bar, where shown).

COc1ccc(C(=O)N/N=C/c2sc(N3CCOCC3)nc2-c2ccccc2)cc1OC	Neddylation inh 45 | Neddyl conf inactive
CC(=O)Nc1ccc(NC(=O)c2nc(S(=O)(=O)Cc3ccccc3)ncc2Cl)cc1	none
CS(=O)(=O)c1ccc(C(=O)OCC(=O)N2CCOCC2)cc1[N+](=O)[O-]	GAA850 FXN act 9.7 (no result: procasp3 activ, proCasp7 act, HIF act, Calb FLC) | GAA30 counter 83 | FXN GAA850 conf 39
Cc1ccc(S(=O)(=O)c2cc3c(=O)n4ccccc4nc3n(C)c2=N)cc1	Neddylation inh 58 | Neddyl conf inactive
COC(=O)c1[nH]c2cc(OC)ccc2c1NC(=O)c1ccc2c(c1)OCO2	Neddylation inh 41.6 | Neddyl conf inactive
COc1cc2c(cc1OC)/C(=C/C(=O)c1ccc(C)cc1)NCC2	GAA850 FXN act 8.2, Neddylation inh 43 (no result: procasp3 activ, proCasp7 act) | GAA30 counter 37 | FXN GAA850 conf 24 | Neddyl conf inactive
COc1ccc(C2=NNC(c3cc(Cl)cc4c3OCOC4)C2)c(O)c1 (stereo not drawn)	none (no result: GAA850 FXN act, Neddylation inh)
N#Cc1cc(-c2ccccc2)oc1/N=C/c1ccccc1O	none (not shown: Neddylation inh)
Cc1ccc(N2C(=O)N3[C@H](c4ccc(Cl)cc4)[C@@H]4C(=O)N(C5CCCCC5)C(=O)[C@@H]4[C@]3(Cc3ccccc3)C2=O)cc1	GAA850 FXN act 12.0 | GAA30 counter 43.3 | FXN GAA850 conf 17.1
CCOC(=O)c1[nH]c2ccc(OC)cc2c1NC(=O)c1ccccc1C(=O)O	GAA850 FXN act 8.0, Neddylation inh 43 | GAA30 counter 28 | FXN GAA850 conf 13 | Neddyl conf inactive
CN(Cc1ccccc1)c1nc(N)c([N+](=O)[O-])c(NCc2ccccc2)n1	GAA850 FXN act 7.7 | GAA30 counter 35 | FXN GAA850 conf 12
CCN1CCCC1CNC(=O)c1ccc2c(c1)NC(=O)/C(=C\c1ccccc1Cl)S2 (stereo not drawn)	none (no result: procasp3 activ, proCasp7 act, HIF act, Calb FLC)
COCCCN(C(=O)C1CCCCC1)c1c(N)n(Cc2ccccc2)c(=O)[nH]c1=O	none (no result: HIF act, Calb FLC)
COc1ccc(CNC(=O)c2nc(S(=O)(=O)Cc3ccccc3)ncc2Cl)cc1	none
CCOC(=O)c1nc2ccccc2c(=O)[nH]1	GAA850 FXN act 8.1 | GAA30 counter 69 | FXN GAA850 conf 23
Cc1cccc(C)c1OCc1cc(C(=O)N2CC3C[C@@H]4CC2C[C@H](C3)C4)no1	none
COc1cc(OC)cc(C(=O)NCC(=O)OCC(=O)/C=C2/N(C)c3ccccc3C2(C)C)c1	Neddylation inh 52.3 | Neddyl conf inactive
CCN(CC)C(=O)C1=C(C)N(Cc2ccc(F)cc2)C(=O)C(CC(=O)NC(c2ccccc2)c2ccccc2)C1 (stereo not drawn)	none (no result: procasp3 activ, proCasp7 act, HIF act, Calb FLC)
C=CCc1c(C)nc(SCc2ccccc2)[nH]c1=O	none
CC(=O)NC1CC2CCCC(C1)N2C(=O)Nc1ccc(Cl)cc1 (stereo not drawn)	none (no result: procasp3 activ, proCasp7 act, HIF act, Calb FLC)
COc1cc(OC)c(-c2nn3c(C4CCCCC4)nnc3s2)cc1OC	GAA850 FXN act 12.8 (not shown: Neddylation inh) | GAA30 counter inactive | FXN GAA850 conf 11.6
CCOC(=O)C1CCCN(c2nc3ccccc3nc2NS(=O)(=O)c2ccc(C)cc2)C1 (stereo not drawn)	Neddylation inh 46 (no result: HIF act, Calb FLC) | Neddyl conf active
c1cn2c(Nc3ccc4c(c3)OCCO4)c(-c3ccc(N4CCOCC4)cc3)nc2cn1	GAA850 FXN act 8.8, Neddylation inh 38.0 | GAA30 counter 55.5 | FXN GAA850 conf 17.9 | Neddyl conf inactive
CN(CC(=O)Nc1ccc(Cl)c(C(F)(F)F)c1)C(=O)CCCNC(=O)c1ccc(Cl)cc1	GAA850 FXN act 15 (no result: HIF act, Calb FLC) | GAA30 counter 65 | FXN GAA850 conf 26
CN(C)C(=O)CCC(=O)N1CCCC(C(=O)c2ccc3c4c(cccc24)CC3)C1 (stereo not drawn)	GAA850 FXN act 10, Neddylation inh 41 | GAA30 counter 44 | FXN GAA850 conf 13 | Neddyl conf inactive
O=C(N/N=C/C=C\c1ccco1)c1ccccn1	GAA850 FXN act 7.7, Neddylation inh 61 | GAA30 counter 63 | FXN GAA850 conf 38 | Neddyl conf inactive
O=C1N/C(=C/c2cccn2-c2ccc(F)cc2)C(=O)N1Cc1ccccc1	none (not shown: Neddylation inh)
